This note sets out measurements from ChEMBL document CHEMBL3421560, “Search for factors affecting antibacterial activity and toxicity of 1,2,4-triazole-ciprofloxacin hybrids” (Eur J Med Chem, 2015).

Holding throughout (type): functional
Assay [1] concerns Staphylococcus aureus. The assay is described as follows: Antimicrobial activity against methicillin-susceptible Staphylococcus aureus ATCC 25923 after 18 hrs by broth microdilution method. The note with it: ATCC 25923, 18 h. For orientation: Broth dilution looks for growth in wells or tubes with falling amounts of substance.
Assay [2] has as its system Staphylococcus aureus. The assay is described as follows: Antimicrobial activity against methicillin-susceptible Staphylococcus aureus ATCC 6538 after 18 hrs by broth microdilution method. The note with it: ATCC 6538, 18 h.
The test system of assay [3] is Staphylococcus aureus. The assay is described as follows: Antimicrobial activity against Staphylococcus aureus Microbank 14001 after 18 hrs by broth microdilution method. Conditions: Microbank 14001, 18 h.
The subject of assay [4] is Staphylococcus epidermidis. The assay is described as follows: Antimicrobial activity against Staphylococcus epidermidis ATCC 12228 after 18 hrs by broth microdilution method. Conditions: ATCC 12228, 18 h.
For assay [5], the system named is Bacillus subtilis. The assay is described as follows: Antimicrobial activity against Bacillus subtilis […] after 18 hrs by broth microdilution method.
Assay [6] relates to Bacillus cereus. The assay is described as follows: Antimicrobial activity against Bacillus cereus ATCC 10876 after 18 hrs by broth microdilution method. The note with it: ATCC 10876, 18 h.
Assay [7] deals with Micrococcus luteus. The assay is described as follows: Antimicrobial activity against Micrococcus luteus ATCC 10240 after 18 hrs by broth microdilution method. The note with it: ATCC 10240, 18 h.
Assay [8] has as its system Staphylococcus aureus. The assay is described as follows: Ratio of MBC for methicillin-susceptible Staphylococcus aureus ATCC 25923 to MIC for methicillin-susceptible Staphylococcus aureus ATCC 25923. Summed up:
(§1)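 MBC taken as lowest concentration giving >99.9% CFU reduction of the initial inoculum; value is MBC divided by MIC for the same strain.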

The test system of assay [9] is Staphylococcus aureus. The assay is described as follows: Ratio of MBC for methicillin-susceptible Staphylococcus aureus ATCC 6538 to MIC for methicillin-susceptible Staphylococcus aureus ATCC 6538. Summed up: as §1
The test system of assay [10] is Staphylococcus aureus. The assay is described as follows: Ratio of MBC for Staphylococcus aureus Microbank 14001 to MIC for Staphylococcus aureus Microbank 14001. Summed up: as §1
In assay [11] the test system is Escherichia coli. The assay is described as follows: Antimicrobial activity against Escherichia coli ATCC 25922 after 18 hrs by broth microdilution method. Conditions: ATCC 25922, 18 h.
For assay [12], the system named is Klebsiella pneumoniae. The assay is described as follows: Antimicrobial activity against Klebsiella pneumoniae ATCC 13883 after 18 hrs by broth microdilution method. Conditions: ATCC 13883, 18 h.
For assay [13], the system named is Proteus mirabilis. The assay is described as follows: Antimicrobial activity against Proteus mirabilis ATCC 12453 after 18 hrs by broth microdilution method. Conditions: ATCC 12453, 18 h.
In assay [14] the test system is Pseudomonas aeruginosa. The assay is described as follows: Antimicrobial activity against Pseudomonas aeruginosa ATCC 9027 after 18 hrs by broth microdilution method. The note with it: ATCC 9027, 18 h.

≈ marks a conversion by molar mass, not a printed value.

The term MIC denotes the least concentration at which growth counts as inhibited. Low values mean a more susceptible organism, high ones a less susceptible organism.

With `O=C(O)c1cn(C2CC2)c2cc(N3CCN(Cn4nc(-c5ccccc5O)n(-c5ccccc5)c4=S)CC3)c(F)cc2c1=O`, the minimum inhibitory concentration (MIC) was 0.8 µM (≈ 0.49 µg/mL) in assay [1]; 0.39 µM (≈ 0.239 µg/mL) in assay [2]; 0.19 µM (≈ 0.116 µg/mL) in assay [3]; 0.098 µM (≈ 0.06 µg/mL) in assay [4]; 0.39 µM (≈ 0.239 µg/mL) in assay [5]; 0.098 µM (≈ 0.06 µg/mL) in [6]. Besides, the minimum inhibitory concentration (MIC) stood at 1.59 µM (≈ 0.974 µg/mL) in [7]; 0.012 µM (≈ 0.00735 µg/mL) in assay [11]; 0.049 µM (≈ 0.03 µg/mL) in assay [12]; 0.024 µM (≈ 0.0147 µg/mL) in assay [13]; 0.39 µM (≈ 0.239 µg/mL) in [14]. The Ratio entry in assay [8], in assay [9] and in [10] was “<=4” throughout.

`O=C(O)c1cn(C2CC2)c2cc(N3CCN(Cn4nc(-c5ccccc5O)n(-c5ccc(Cl)cc5)c4=S)CC3)c(F)cc2c1=O`: the minimum inhibitory concentration (MIC) was 0.76 µM (≈ 0.492 µg/mL) in [1]; 0.18 µM (≈ 0.116 µg/mL) in assay [2]; 0.093 µM (≈ 0.0602 µg/mL) in assay [3]; 0.18 µM (≈ 0.116 µg/mL) in [4]; 0.093 µM (≈ 0.0602 µg/mL) in assay [5]; 0.18 µM (≈ 0.116 µg/mL) in assay [6]. Besides, the MIC in assay [7] came out at 1.51 µM (≈ 0.977 µg/mL); in assay [11] it was 0.011 µM (≈ 0.00712 µg/mL); in [12], 0.023 µM (≈ 0.0149 µg/mL); in assay [13], 0.011 µM (≈ 0.00712 µg/mL); in assay [14], 0.37 µM (≈ 0.239 µg/mL). Besides, the Ratio result in assay [8], in assay [9] and in [10] was “<=4” each time.

Consider `CN[C@H](CC(C)C)C(=O)N[C@H]1C(=O)N[C@@H](CC(N)=O)C(=O)N[C@H]2C(=O)N[C@H]3C(=O)N[C@H](C(=O)N[C@H](C(=O)O)c4cc(O)cc(O)c4-c4cc3ccc4O)[C@H](O)c3ccc(c(Cl)c3)Oc3cc2cc(c3O[C@@H]2O[C@H](CO)[C@@H](O)[C@H](O)[C@H]2O[C@H]2C[C@](C)(N)[C@H](O)[C@H](C)O2)Oc2ccc(cc2Cl)[C@H]1O` [VANCOMYCIN], for which the minimal inhibitory concentration (MIC) in [3] came out at 0.68 µM (≈ 0.986 µg/mL).

Turning to `O=C(O)c1cn(C2CC2)c2cc(N3CCN(Cn4nc(-c5ccc(O)cc5)n(-c5ccc(Cl)cc5)c4=S)CC3)c(F)cc2c1=O`, the MIC worked out at 0.76 µM (≈ 0.492 µg/mL) in [1]; 0.37 µM (≈ 0.239 µg/mL) in assay [2]; 0.093 µM (≈ 0.0602 µg/mL) in [3]; 0.18 µM (≈ 0.116 µg/mL) in assay [4]; 0.046 µM (≈ 0.0298 µg/mL) in assay [5]; 0.18 µM (≈ 0.116 µg/mL) in assay [6]. Further, the MIC was 1.51 µM (≈ 0.977 µg/mL) in assay [7]; 0.011 µM (≈ 0.00712 µg/mL) in [11]; 0.093 µM (≈ 0.0602 µg/mL) in assay [12]; 0.012 µM (≈ 0.00777 µg/mL) in assay [13]; 0.18 µM (≈ 0.116 µg/mL) in assay [14]. Besides, the Ratio entry in [8], in assay [9] and in assay [10] was “<=4” each time.

For the compound `O=C(O)c1cn(C2CC2)c2cc(N3CCN(Cn4nc(-c5ccc(O)cc5)n(Cc5ccccc5)c4=S)CC3)c(F)cc2c1=O`, the minimal inhibitory concentration (MIC) in [1] is 3.11 µM (≈ 1.95 µg/mL); in [2], 1.56 µM (≈ 0.978 µg/mL); in assay [3], 1.56 µM (≈ 0.978 µg/mL); in assay [4], 0.19 µM (≈ 0.119 µg/mL); in assay [5], 0.78 µM (≈ 0.489 µg/mL); in [6] it was 0.19 µM (≈ 0.119 µg/mL). For the same compound, the MIC was found to be 6.24 µM (≈ 3.91 µg/mL) in assay [7]; 0.048 µM (≈ 0.0301 µg/mL) in [11]; 0.19 µM (≈ 0.119 µg/mL) in assay [12]; 0.024 µM (≈ 0.015 µg/mL) in assay [13]; 0.38 µM (≈ 0.238 µg/mL) in assay [14]. Further, the Ratio entry in assay [8], in assay [9] and in assay [10] was “<=4” throughout.

Consider `O=C(O)c1cn(C2CC2)c2cc(N3CCN(Cn4nc(-c5cccc(O)c5)n(-c5ccc(F)cc5)c4=S)CC3)c(F)cc2c1=O`, for which the MIC in assay [1] was found to be 0.76 µM (≈ 0.479 µg/mL); in [2] it was 0.38 µM (≈ 0.24 µg/mL); in [3] it was 0.38 µM (≈ 0.24 µg/mL); in [4], 0.19 µM (≈ 0.12 µg/mL); in [5], 0.095 µM (≈ 0.0599 µg/mL); in assay [6], 0.19 µM (≈ 0.12 µg/mL). Further, the minimal inhibitory concentration (MIC) came out at 1.55 µM (≈ 0.978 µg/mL) in assay [7]; 0.012 µM (≈ 0.00757 µg/mL) in assay [11]; 0.048 µM (≈ 0.0303 µg/mL) in assay [12]; 0.024 µM (≈ 0.0151 µg/mL) in [13]; 0.38 µM (≈ 0.24 µg/mL) in assay [14]. In addition, the Ratio entry in assay [8], in assay [9] and in assay [10] was “<=4” throughout.

As to `O=C(O)c1cn(C2CC2)c2cc(N3CCN(Cn4nc(-c5ccccc5O)n(-c5ccc(F)cc5)c4=S)CC3)c(F)cc2c1=O`, the minimal inhibitory concentration (MIC) in [1] was 1.55 µM (≈ 0.978 µg/mL); in assay [2], 0.38 µM (≈ 0.24 µg/mL); in assay [3] it was 0.19 µM (≈ 0.12 µg/mL); in assay [4], 0.38 µM (≈ 0.24 µg/mL); in [5] it was 0.19 µM (≈ 0.12 µg/mL); in assay [6], 0.19 µM (≈ 0.12 µg/mL). The MIC was found to be 3.09 µM (≈ 1.95 µg/mL) in assay [7]; 0.011 µM (≈ 0.00694 µg/mL) in assay [11]; 0.048 µM (≈ 0.0303 µg/mL) in assay [12]; 0.024 µM (≈ 0.0151 µg/mL) in assay [13]; 0.095 µM (≈ 0.0599 µg/mL) in assay [14]. The Ratio entry in assay [8], in [9] and in assay [10] was “<=4” throughout.
